The source made the active and inactive calls. No cut-off for these calls is given here.

Consider two molecules from ChEMBL document CHEMBL4808196, “Dual Bcl-XL /Bcl-2 inhibitors discovered from DNA-encoded libraries using a fragment pairing strategy” (Bioorg Med Chem, 2021).

Test [1] deals with K562. In words: Cytotoxicity against human K562 cells assessed as cell survival measured after 72 hrs by MTT assay. The class given is cell-based. To be noted: K562, 72 h. In outline:
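MTT viability assay: 10^4 cells/well seeded and held overnight at 37 C, 5% CO2 (K562 in IMDM with 10% FCS). Serially diluted compounds added for 72 h of exposure. MTT added at 0.3 mg/ml final for 4 h at 37 C. Formazan dissolved in 10% SDS/0.01 N HCl, absorbance read at 560/690 nm. EC50 from concentration–response plot.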
For orientation: Tetrazolium dyes change colour on reduction, which living cells bring about.

The target of test [2] is Apoptosis regulator Bcl-2 (Homo sapiens, UniProt P10415). In words: Binding affinity to Bcl-2 (unknown origin) measured by surface plasmon resonance based […]. In outline:
(§1)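 Biotinylated ligand (2800 RU) immobilised on a streptavidin SPR chip. Bcl protein in HBS-EP running buffer injected at 0.5, 0.25, 0.125 and 0.062 µM. Association 120 s, dissociation 240 s, 30 µl/min, 25 C. Surface regenerated with a 5 s pulse of 10 mM NaOH. KD estimated by kinetic fitting.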

The target in test [3] is T1, Bcl-2-like protein 1 (Homo sapiens, UniProt Q07817). The test can be described thus: Binding affinity to Bcl-XL (unknown origin) using Bim peptide by surface plasmon resonance-based competition assay. In short, it runs like this:
(§2)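 SPR competition on a streptavidin chip carrying 2800 RU biotinylated ligand. Flowed 0.5 µM Bcl-XL alone or premixed with 1.0 µM native BH3 peptide: Bim 26mer or Puma 25mer. Binding responses compared.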
For orientation: Surface plasmon resonance follows binding to a sensor surface in real time, without labels.

Test [4] has as its target T1, Bcl-2-like protein 1. The test can be described thus: Competitive binding affinity to Bcl-XL (unknown origin) using ABT-199 by western blot based pull down assay. In general terms: Immunoblotting shows a protein as a band on a membrane.
Test [5] has as its target Induced myeloid leukemia cell differentiation protein Mcl-1 (Homo sapiens, UniProt Q07820). The test can be described thus: Binding affinity to Mcl-1 (unknown origin) measured by surface plasmon resonance based pull down assay. In short, it runs like this:
as §1

Test [6] has as its target T1, Bcl-2-like protein 1. The test can be described thus: Binding affinity to Bcl-xl (unknown origin) measured by surface plasmon resonance based pull down assay. In outline:
as §1

The target in test [7] is T1, Bcl-2-like protein 1. The test can be described thus: Binding affinity to Bcl-XL (unknown origin) using puma peptide by surface plasmon resonance-based competition assay. To be noted: dose 1.0 µM. In outline: as §2
Test [8] concerns the target T1, Bcl-2-like protein 1. The test can be described thus: Binding affinity to recombinant Bcl-XL (unknown origin) premixed with human HeLa cell lysate incubated for 1 hr by SDS PAGE Western blot based pull down assay. The class given is subcellular. In outline:
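Streptavidin magnetic beads loaded with 100 µM biotinylated compound in PBS-T for 30 min, washed, then equilibrated in HBS-EP. His-tagged recombinant Bcl-XL (0.2 µM) spiked into 10 µg HeLa lysate and incubated with beads for 1 h with rotation. Three washes, heat elution in SDS buffer (95 C, 5 min), SDS-PAGE, anti-His western blot.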

T1 sequence (Q07817 whole entry): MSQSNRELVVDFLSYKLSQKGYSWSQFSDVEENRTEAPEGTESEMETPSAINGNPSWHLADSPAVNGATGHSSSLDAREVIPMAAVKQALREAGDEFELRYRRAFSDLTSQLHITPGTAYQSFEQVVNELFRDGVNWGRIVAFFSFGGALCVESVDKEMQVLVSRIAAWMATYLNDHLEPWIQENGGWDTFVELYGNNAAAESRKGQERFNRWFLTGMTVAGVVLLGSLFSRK
Sequence of Apoptosis regulator Bcl-2 (P10415 whole entry): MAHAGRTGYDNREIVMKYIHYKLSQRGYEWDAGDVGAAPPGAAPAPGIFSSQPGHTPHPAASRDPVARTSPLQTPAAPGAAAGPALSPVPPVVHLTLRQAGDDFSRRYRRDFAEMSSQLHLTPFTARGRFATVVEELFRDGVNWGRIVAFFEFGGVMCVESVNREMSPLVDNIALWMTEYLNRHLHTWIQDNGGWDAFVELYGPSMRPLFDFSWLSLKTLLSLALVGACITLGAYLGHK
Sequence of Induced myeloid leukemia cell differentiation protein Mcl-1 (Q07820 whole entry): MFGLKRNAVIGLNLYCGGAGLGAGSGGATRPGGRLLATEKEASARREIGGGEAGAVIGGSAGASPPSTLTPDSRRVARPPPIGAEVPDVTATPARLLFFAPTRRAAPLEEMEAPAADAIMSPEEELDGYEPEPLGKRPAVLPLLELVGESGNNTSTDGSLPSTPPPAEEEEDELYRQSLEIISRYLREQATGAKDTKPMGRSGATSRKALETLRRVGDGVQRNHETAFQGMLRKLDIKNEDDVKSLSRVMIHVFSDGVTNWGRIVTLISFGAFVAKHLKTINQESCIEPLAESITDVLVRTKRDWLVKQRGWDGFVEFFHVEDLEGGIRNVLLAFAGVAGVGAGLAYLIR

With `CC1(C)CCC(CN2CCN(c3ccc(C(=O)NS(=O)(=O)c4ccc(NCC5CCOCC5)c([N+](=O)[O-])c4)c(Oc4cnc5[nH]ccc5c4)c3)CC2)=C(c2ccc(Cl)cc2)C1` [VENETOCLAX], the half-maximal effective concentration (EC50) in test [1] came to 2.1 µM.
With `CC(C)C(NC1=NS(=O)(=O)c2ccccc21)C(=O)NCC(NC(=O)C1(NC(=O)COc2ccccc2-c2n[nH]c3ccc(Cl)cc23)CC1)C(=O)NC(=O)CCCCC[C@@H]1SC[C@@H]2NC(=O)N[C@@H]21` (some centres undefined), the figures for the Kd in test [2], in test [5] and in test [6] were 0.021 µM, 1.24 µM and 0.096 µM, respectively. The result in test [3], in test [4], in test [7] and in test [8] was Active. The EC50 in test [1] was 1.72 µM.

Usually EC50 stands for the concentration needed to bring the measured effect to its halfway point. As a reminder, the Kd is the free concentration of one partner at which half of the binding sites on the other are occupied at equilibrium, for simple one-to-one binding.
